Assay outcomes as filed in PubChem BioAssay.
In the library only some 3.5% were active in any assay of this set; here they are far more common.
MrgX1 PAM = positive allosteric modulators of MrgX1, primary screen, HEK293 cells, Fluo-4 calcium flux | B-score at 10 µM | 310,000 tested, 0.63% active | FDSS; hits give high values;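 active = plate-corrected calcium response at least 3 library SD above typical, normal starting fluorescence, not activating the receptor alone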;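 also: compound read alongside a low EC10 to EC30 dose of BAM8-22 agonist; peak minus trough fluorescence over baseline measured at the second addition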
Target sequence (Q96LB2 whole entry, looked up): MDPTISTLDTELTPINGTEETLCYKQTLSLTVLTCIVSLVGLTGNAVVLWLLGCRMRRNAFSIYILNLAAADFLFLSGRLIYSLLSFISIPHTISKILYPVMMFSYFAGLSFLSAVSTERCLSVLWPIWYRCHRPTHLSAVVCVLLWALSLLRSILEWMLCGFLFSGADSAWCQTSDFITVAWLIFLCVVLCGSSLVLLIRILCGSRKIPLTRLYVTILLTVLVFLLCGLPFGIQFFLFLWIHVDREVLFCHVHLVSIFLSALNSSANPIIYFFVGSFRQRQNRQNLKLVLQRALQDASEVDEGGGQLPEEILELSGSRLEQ
RGS4 inh = RGS4 inhibitors, primary screen, cell-based, HEK293 M3R inducible RGS4, calcium flux | Regulator of G-protein signaling 4 (Homo sapiens), P49798 | Fluo-4 calcium flux; hits give high values; triggered by carbachol at its EC20 | B-score at 10 µM | 310,000 tested, 0.45% active | AID 463165, 2010;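 active = B-score, a plate-corrected calcium signal, over three deviations above library mean, with baseline fluorescence within five deviations of library mean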;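 also: RGS4 expression induced by doxycycline in cells with stable M3 receptor; B-score is computed from the integrated fluorescence ratio over baseline after carbachol; higher B-score means a larger calcium signal and so more RGS4 inhibition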
Target sequence (P49798 whole entry, looked up): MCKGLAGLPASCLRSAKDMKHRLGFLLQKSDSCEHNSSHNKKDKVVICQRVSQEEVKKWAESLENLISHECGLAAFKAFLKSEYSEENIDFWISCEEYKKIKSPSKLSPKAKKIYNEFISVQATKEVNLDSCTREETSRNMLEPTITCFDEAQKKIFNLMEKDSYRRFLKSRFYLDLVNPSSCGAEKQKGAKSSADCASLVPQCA
MrgX1 antag = antagonists of human MrgX1 receptor, primary screen, HEK293 cells, Fluo-4 calcium flux. BAM8-22 antagonism; hits give low values. 310,000 tested, 1.3% active. Mas-related G-protein coupled receptor member X1 (Homo sapiens), Q96LB2. B-score at 10 µM. AID 588676, 2011;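 active = calcium-response B-score plate-corrected more than 3 library SD below zero, starting fluorescence within 5 deviations, no agonist response on first addition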;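 also: peak minus trough fluorescence over baseline after final BAM8-22 challenge near maximal dose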
RGS4 act = RGS4 potentiators or activators, primary screen, cell-based, HEK293 M3R inducible RGS4, calcium flux | AID 463111, 2010 | B-score at 10 µM | 310,000 tested, 0.92% active | carbachol calcium flux Fluo4; hits give low values;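 active = B-score of the integrated calcium signal more than 4 SD below the library mean, with starting fluorescence not abnormally high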;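 also: negative B-score means reduced calcium response which marks RGS4 activation or potentiation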
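Assay system: HEK293 FlpIn-TREx cells, stable M3R, doxycycline-inducible RGS4 / Probe or stimulus: carbachol, ECmax concentration / Times: overnight RGS4 induction, 30 min dye load 37 °C, 20 min compound RT / Signal: kinetic calcium fluorescence imaging with Fluo4-AM dye, 2 µM / Measure: Agonist-evoked peak-minus-minimum fluorescence over baseline, integrated ratio, B score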
MrgX1 ag = agonists of human MrgX1 receptor, primary screen, HEK293 cells, Fluo-4 calcium flux; Mas-related G-protein coupled receptor member X1 (Homo sapiens), Q96LB2; Fluo-4 calcium fluorescence, agonist mode; hits give high values; B-score at 10 µM; 310,000 tested, 0.44% active; AID 588627, 2011;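 active = calcium response B-score plate-corrected fluorescence ratio at least 3 library SD, with starting fluorescence B-score inside 5 SD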
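Assay system: MrgX1-expressing HEK293 cells / Amount: fifteen thousand cells per well / Doses: test compound in the initial addition of three / Timing: cells plated overnight, dye loaded 0.5 h 37 °C, 0.5 h room temperature / Technique: kinetic calcium dye fluorescence, Fluo-4 NW / Control set: positive and negative controls per plate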
MrgX1 antag conf = MrgX1 receptor antagonists, duplicate retest, confirmation, HEK293 cells, Fluo-4 calcium flux; shares compounds with MrgX1 antag; BAM8-22 calcium flux; hits give low values; remaining BAM8-22 calcium response % of control (hits give low values), % at 10 µM; 2,300 tested, 19% active; AID 602420, 2012;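 active = remaining agonist calcium response no higher than 100% minus 3 SD of agonist-only control wells, with starting fluorescence near control levels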;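 also: agonist BAM8-22 given at a near maximal EC90 to ECmax level; peak minus minimum fluorescence divided by baseline after agonist addition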
HEK293 Ca flux = nonspecific calcium signal in parental HEK293, confirmation, counter-screen for MrgX1 antagonist project, parental HEK293 cells, Fluo-4 calcium flux; fluorescence ratio F(max-min)/F0 at 10 µM; AID 624111, 2012; shares compounds with MrgX1 antag; 4,000 tested, 2% active; Fluo-4 calcium fluorescence, FDSS;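 active = duplicate-averaged calcium fluorescence ratio at least three times the standard deviation of buffer wells, a nonspecific response in parental cells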
HEK293 Ca counter = calcium response in parental HEK293 cells, primary screen, counter-screen for MrgX1 allosteric activator project, cell-based, Fluo-4 calcium flux, duplicate | shares compounds with MrgX1 antag | Fluo-4 fluorescence ratio; hits give high values | fluorescence ratio F(max-min)/F0 at 10 µM | 4,000 tested, 0.4% active;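 active = calcium fluorescence ratio, averaged over duplicates, at least 3 SD of the buffer-well ratio, meaning a nonspecific response in receptor-free cells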;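 also: untransfected parental HEK293 lacking MrgX1 used as counterscreen for MrgX1 allosteric activators; fluorescence change taken during the second addition on a kinetic imager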
HEK293 Ca cntr2 = calcium response in parental HEK293 cells, primary screen, counter-screen for MrgX1 agonist project, cell-based, Fluo-4 calcium flux, duplicate, agonist mode. fluorescence ratio F(max-min)/F0 at 10 µM. shares compounds with MrgX1 antag. 4,000 tested, 8.7% active. AID 624115, 2012. Fluo-4 calcium fluorescence (FDSS); hits give high values;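 active = calcium fluorescence ratio at least three times the spread of buffer wells, meaning a non-specific response in parental cells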
* marks the source's active call; other numbers are inactive results; i = inactive; nt = not tested or not shown.

SMILES | MrgX1 PAM | RGS4 inh | MrgX1 antag | RGS4 act | MrgX1 ag | MrgX1 antag conf | HEK293 Ca flux | HEK293 Ca counter | HEK293 Ca cntr2
Cc1cc2c(cc1S(=O)(=O)N1CCN(c3cccc(C)c3C)CC1)OCCN2C | i | i | i | i | i | nt | nt | nt | nt
CC(C)(C)c1cccc(Oc2nn[nH]n2)c1 | i | i | -6.9* | i | i | i | i | i | i
COc1ccc(S(=O)(=O)N(CCc2ccccc2)CC(N)=O)cc1 | i | i | -5.4* | i | i | i | i | i | i
Cc1cccc(NC(=O)CSc2nc(N)cc(N)n2)c1 | i | i | i | i | i | nt | nt | nt | nt
CSc1ccccc1NC(=O)CCn1c(=O)sc2ccccc21 | i | i | -6.3* | i | i | i | i | i | i
C=CCNCC(=O)NN=C(c1ccccc1)c1ccccc1 | i | i | i | i | i | nt | nt | nt | nt
CCn1c(SCC(=O)N(C(C)C)C(C)C)nnc1-c1cc2ccccc2cc1O | i | i | -6.2* | i | i | i | i | i | i
CCC(CC)C(=O)Nc1cccc(C(=O)Nc2ccc3c(c2)OCO3)c1 | i | i | -6* | i | i | i | i | i | i
O=C(Cn1nc(CNc2ccc(Cl)cc2)[n+]2c1CCCCC2)c1ccccc1 | i | i | i | i | i | nt | nt | nt | nt
N#Cc1cc2c(=O)n3ccccc3nc2n(Cc2ccco2)c1=NC(=O)c1ccco1 | i | i | -4.8* | i | i | 83%* | i | i | i
CCc1cccc2cc3c(N)c(C(=O)Nc4ccc(S(=O)(=O)N5CCCC5)cc4)sc3nc12 | i | i | -9.7* | i | i | i | 0.41* | i | i
Cc1ccc(-c2nc3ccccc3[nH]2)cc1NC(=O)c1ccc2c(c1)OCO2 | i | i | i | i | i | nt | nt | nt | nt
Cc1nn2c3c(cnc2c1-c1ccccc1)C(=O)CC(c1ccccc1)C3 (configuration not stated) | i | i | -5* | i | i | i | i | i | i
Cc1ccc(C)c(S(=O)(=O)/N=C2\C=C(NS(=O)(=O)c3ccccc3)C(=O)c3ccccc32)c1 | i | i | i | i | i | nt | nt | nt | nt
Cc1ccc(-n2c(-c3ccc(Br)cc3)c[n+]3c2CCc2ccc4cccnc4c2-3)cc1 | i | i | -11* | i | i | 19%* | i | i | i
CSc1ccc(S(=O)(=O)N2CCC(C(=O)Nc3cccnc3)CC2)cc1 | i | i | i | i | i | nt | nt | nt | nt
O=C(CCN1CCc2ccccc21)c1ccc2c(c1)OCCO2 | i | i | i | i | i | nt | nt | nt | nt
CCOC(=O)C1=C(c2ccccc2)NC(=O)NC1c1cc(Cl)c(O)c(OC)c1 (configuration not stated) | i | i | i | i | i | nt | nt | nt | nt
CCOC(=O)C1(C(=O)OCC)CC1c1ccccc1 (configuration not stated) | i | i | i | i | i | nt | nt | nt | nt
NS(=O)(=O)c1ccc(CCNC(=O)/C=C/c2ccccc2[N+](=O)[O-])cc1 | i | i | i | i | i | nt | nt | nt | nt
CCCCc1ccc(NC(=O)CSc2nc3ncccc3[nH]2)cc1 | i | i | -5.7* | i | i | i | i | i | i
CCOC(=O)c1ccc(NC(=S)N2CCCC(C(=O)N3CCCC3)C2)cc1 (configuration not stated) | i | i | i | i | i | nt | nt | nt | nt
